# Experimental data collected from several papers.
# Protocols differ between the studies behind these lines. pEC50, pIC50, pKd, pKi: −log10 of the molar value.
# Oprk1: Kappa-type opioid receptor (Oprk1, Mus musculus, UniProt P33534)
# FPR1: fMet-Leu-Phe receptor (FPR1, Homo sapiens, UniProt P21462)
# CES2: Cocaine esterase (CES2, Homo sapiens, UniProt O00748)
# SLC6A2: Sodium-dependent noradrenaline transporter (SLC6A2, Homo sapiens, UniProt P23975)
# WD repeat-containing protein 91: WD repeat-containing protein 91 (Homo sapiens, UniProt A4D1P6)
Structure (SMILES),target,test,setting,endpoint,value
CC(C)[C@@H](CN1CCc2ccccc2C1)NC(=O)c1cccc(-c2cccc(C#N)c2)c1,Oprk1,"ligand displacement, radioligand",,pKi,5.67
N#Cc1ccc(C[C@H](NC(=O)c2cc3ccc(F)cc3[nH]2)C(=O)N2CCc3ccccc32)cc1,FPR1,"calcium signal, agonist",,pEC50,4.64
COc1cc2c(cc1OC)C(=O)/C(=C/c1ccc3ccccc3c1)C2,CES2,"enzyme activity, inhibitor, fluorescence",with preincubation,pIC50,4.98
CC(C)[C@@H](CN1CCc2ccccc2C1)NC(=O)c1c(Cl)cncc1Cl,Oprk1,"ligand displacement, radioligand",,pKi,4.40
CN1C(C(=O)Nc2ccccn2)=C(O)c2ccccc2S1(=O)=O,CES2,"enzyme activity, inhibitor, fluorescence",with preincubation,pIC50,< 4.00
N#Cc1ccc(C[C@H](Nc2nnc(-c3cccc(Br)c3)o2)C(=O)N2CCc3ccccc32)cc1,FPR1,"calcium signal, agonist",,pEC50,4.57
CC(C)[C@H](CN1CCc2ccccc2C1)NC(=O)c1ccc([N+](=O)[O-])s1,Oprk1,"ligand displacement, radioligand",,pKi,5.03
CCCCC[C@H](O)/C=C/[C@H]1C(=O)C[C@H](O)[C@@H]1C/C=C\CCCC(=O)O,"Prostaglandin D2 receptor (PTGDR, Homo sapiens, UniProt Q13258)","G protein activation, agonist, BRET",,pEC50,8.19
COc1cc(Nc2c(C#N)cnc3cc(OCCCN4CCN(C)CC4)c(OC)cc23)c(Cl)cc1Cl,CES2,"enzyme activity, inhibitor, fluorescence",with preincubation,pIC50,4.66
N#CC[C@@]12C[C@@H]1[C@@H](n1cnc3c(NCc4cccc(Cl)c4)nc(C#Cc4ccc(Cl)s4)nc31)[C@H](O)[C@@H]2O,SLC6A2,"ligand displacement, radioligand",,pKi,5.39
COc1cc2c(cc1OC)C(=O)/C(=C/c1ccccc1N1CCCC1)C2,CES2,"enzyme activity, inhibitor, fluorescence",with preincubation,pIC50,6.14
CNC(=O)[C@@]12C[C@@H]1[C@@H](n1cnc3c(Nc4ccccc4)nc(C#Cc4ccc(Cl)s4)nc31)[C@H](O)[C@@H]2O,SLC6A2,"ligand displacement, radioligand",,pKi,5.60
CNc1nc(N[C@@H]2CCc3c(C#N)cccc32)cc(-c2cccc(N3CCCC3)c2)n1,WD repeat-containing protein 91,"binding, SPR",,pKd,6.00
CCOC(=O)[C@@]12C[C@@H]1[C@@H](n1ccc3c(NCCCCc4ccccc4)nc(C#Cc4ccccc4)nc31)[C@H](O)[C@@H]2O,SLC6A2,"ligand displacement, radioligand",,pKi,5.82
COc1cc([C@@H]2c3cc4c(cc3[C@@H](O[C@@H]3O[C@@H]5CO[C@@H](C)O[C@H]5[C@H](O)[C@H]3O)[C@H]3COC(=O)[C@H]23)OCO4)cc(OC)c1O,CES2,"enzyme activity, inhibitor, fluorescence",with preincubation,pIC50,< 4.00
N#Cc1ccc(C[C@H](Nc2nnc(-c3cccc(Br)c3)s2)C(=O)N2CCc3ccccc32)cc1,FPR1,"calcium signal, agonist",,pEC50,4.48
COc1ccc(/C=C2\Cc3cc(OC)c(OC)cc3C2=O)cc1OC,CES2,"enzyme activity, inhibitor, fluorescence",with preincubation,pIC50,< 4.00
CCCC[C@H](NC(C)=O)C(=O)N[C@H]1CC(=O)NCCCC[C@@H](C(=O)N[C@@H](C(=O)N2CCC[C@@H]2C(N)=O)C(C)C)NC(=O)[C@H](Cc2c[nH]c3ccccc23)NC(=O)[C@H](CCCN=C(N)N)NC(=O)[C@@H](Cc2ccc3ccccc3c2)NC(=O)[C@@H]2CCCN2C1=O,"Melanocortin receptor 4 (MC4R, Homo sapiens, UniProt P32245)","cAMP, agonist",,pEC50,< 6.00
OC[C@@]12C[C@@H]1[C@@H](n1cnc3c(NCCCCCCc4ccccc4)nc(I)nc31)[C@H](O)[C@@H]2O,SLC6A2,"ligand displacement, radioligand",,pKi,5.85
CCn1c(=O)[nH]c2cc(C(=O)NC(c3ccc(F)cc3)c3cnn(C)c3)ccc2c1=O (centres unmarked),WD repeat-containing protein 91,"binding, SPR",,pKd,5.52
CCOC(=O)[C@@]12C[C@@H]1[C@@H](n1cnc3c(NCCCCCc4ccccc4)nc(I)nc31)[C@H](O)[C@@H]2O,SLC6A2,"ligand displacement, radioligand",,pKi,5.34
COc1cc2c(cc1OC)C(=O)/C(=C/C1CCCC1)C2,CES2,"enzyme activity, inhibitor, fluorescence",with preincubation,pIC50,5.20
CC(C)[C@@H](CN1CCc2ccccc2C1)NC(=O)c1cccc(-c2ccc(F)cc2)c1,Oprk1,"ligand displacement, radioligand",,pKi,4.89
OC[C@@]12C[C@@H]1[C@@H](n1cnc3c(N[C@@H](C4CCC4)C4CC4)nc(C#Cc4ccc(Cl)s4)nc31)[C@H](O)[C@@H]2O,SLC6A2,"ligand displacement, radioligand",,pKi,5.74
O=C1NC(=O)C(c2ccccc2)(c2ccccc2)N1,CES2,"enzyme activity, inhibitor, fluorescence",with preincubation,pIC50,< 4.00
CCOC(=O)[C@@]12C[C@@H]1[C@@H](n1cnc3c(NCCCCCCc4ccccc4)nc(I)nc31)[C@H](O)[C@@H]2O,SLC6A2,"ligand displacement, radioligand",,pKi,5.27
O=c1cc(-c2ccc(O)cc2)oc2cc(O)cc(O)c12,"NACHT, LRR and PYD domains-containing protein 3 (NLRP3, Homo sapiens, UniProt Q96P20)","binding, SPR",,pKd,4.73
CCOC(=O)[C@@]12C[C@@H]1[C@@H](n1cnc3c(NCc4cccc(Cl)c4)nc(C#Cc4ccc(Cl)s4)nc31)[C@H](O)[C@@H]2O,SLC6A2,"ligand displacement, radioligand",,pKi,5.92
O=C(CCNC(=O)CNC(=O)CC(c1ccccc1)(c1ccccc1)c1ccccc1)NC[C@@H]1CCCN(Cc2ccc(F)nc2)C1,"Muscarinic acetylcholine receptor M5 (CHRM5, Homo sapiens, UniProt P08912)","ligand displacement, radioligand",cell membranes,pIC50,< 4.52
